From ChEMBL document CHEMBL3425480 (J Med Chem, 2015)

Tests used:
Coxsackievirus B3 [1] = experiment: Anticoxsackie activity in CVB3 strain Nancy infected in human HeLa cells assessed as inhibition of virus-induced cytopathic effect after 4 hrs by XTT assay; assay type: functional, cell-based; details: Enterovirus B, 3 days, in the assay text read “after 3 days” for “after 4 hrs”
Procedure, shortened: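 HeLa cells seeded a day ahead (30000/well) in DMEM with L-glutamine, 2% FBS, penicillin/streptomycin. 3-fold serial compound dilutions in triplicate, 1 h preincubation, then CVB3 added at MOI 0.005 IU/cell. Incubated 3 days at 37 °C, 5% CO2. Viability by XTT over 4 h, absorbance of formazan read. EC50 by nonlinear regression of % viability vs log10 concentration.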

Hepatitis C virus [2] = experiment: Antiviral activity in HCV 1b infected in HUH 7-lunet cells after 3 days by Dual-Glo luciferase assay; assay type: functional, cell-based, Hepacivirus hominis; details: genotype 1b, Huh-7, 72 h
Procedure, shortened: (§1)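 Multiplex replicon assay in HUH 7-lunet cells carrying a genotype 1b replicon (I389luc-ubi-neo/NS3-3′/ET) or a 2a JFH-1 replicon (2aLucNeo-25). Cells kept in DMEM with GlutaMAX, 10% non-heat-inactivated FBS, 1 mg/mL G-418 and nonessential amino acids. 1600 cells/well (384-well) given serial dilutions. After three days, Renilla luciferase read by Dual-Glo.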

Human rhinovirus sp. = experiment: Antirhinovirus activity in HRVM infected in H1-HeLa cells assessed as inhibition of virus-induced cytopathic effect after 3 days by Cell-Titer Glo viability assay; assay type: functional, organism-based; details: 72 h
Procedure, shortened: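 H1-HeLa cells in RPMI with 10% heat-inactivated FBS and antibiotics, premixed in batch with HRV1A, HRV14 and HRV16, each at 4× TCID90. Replicate 3-fold serial dilutions in DMSO transferred acoustically (384-well). Incubated three days at 33 °C. Cytopathic effect read as viability by CellTiter-Glo.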

Hepatitis C virus [3] = experiment: Antiviral activity in HCV 2a JFH1 infected in HUH 7-lunet cells after 3 days by Dual-Glo luciferase assay; assay type: functional, cell-based, Hepacivirus hominis; details: subtype 2a JFH1, Huh-7, 72 h; procedure, shortened: as §1
[4] = Inhibition of PI4K3beta (unknown origin) assessed as hydrolysis of ATP for 60 mins by ADP-Glo kinase assay; parameters: species or system Homo sapiens
Procedure, shortened: (§2)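 ADP-Glo lipid kinase assay, 5 μL. Final enzyme: PI4K IIIβ 4 ng/μL, IIIα 2 ng/μL, IIα 2 ng/μL. Substrate PI/PS 50 μM, ATP 100 μM final. Inhibitors from 10 mM DMSO stocks. Run 60 min at 25 °C, ADP by luminescence.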

[5] = Inhibition of PI4K3alpha (unknown origin) assessed as hydrolysis of ATP for 60 mins by ADP-Glo kinase assay; parameters: species or system Homo sapiens; procedure, shortened: as §2
[6] = Cytotoxicity against human HeLa cells; assay type: cell-based
[7] = target: Phosphatidylinositol 4-kinase type 2-alpha (Homo sapiens, UniProt Q9BTU6); experiment: Inhibition of PI4K2alpha (unknown origin) assessed as hydrolysis of ATP for 60 mins by ADP-Glo kinase assay; procedure, shortened: as §2
Coxsackievirus B3 [8] = experiment: Anticoxsackie activity in CVB3 strain Nancy infected in human HeLa cells assessed as inhibition of virus-induced cytopathic effect after 3 days by XTT assay; details: Enterovirus B

Phosphatidylinositol 4-kinase type 2-alpha, sequence (Q9BTU6 whole entry): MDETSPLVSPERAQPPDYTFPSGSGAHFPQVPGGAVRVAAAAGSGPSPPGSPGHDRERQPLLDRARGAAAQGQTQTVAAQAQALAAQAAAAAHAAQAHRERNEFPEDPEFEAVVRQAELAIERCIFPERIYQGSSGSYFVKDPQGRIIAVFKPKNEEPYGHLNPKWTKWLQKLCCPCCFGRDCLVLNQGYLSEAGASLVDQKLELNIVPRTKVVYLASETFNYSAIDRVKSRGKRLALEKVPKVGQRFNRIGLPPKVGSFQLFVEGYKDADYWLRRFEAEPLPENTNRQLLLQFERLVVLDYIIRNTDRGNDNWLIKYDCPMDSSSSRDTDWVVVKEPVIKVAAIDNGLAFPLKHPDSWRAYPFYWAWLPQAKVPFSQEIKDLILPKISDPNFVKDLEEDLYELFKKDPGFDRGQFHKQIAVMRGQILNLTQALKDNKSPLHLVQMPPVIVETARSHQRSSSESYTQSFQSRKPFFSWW

Structure (SMILES) | EC50 (Coxsackievirus B3 [1]) | EC50 (Hepatitis C virus [2]) | EC50 (Human rhinovirus sp.) | EC50 (Hepatitis C virus [3]) | IC50 [4] | IC50 [5] | CC50 [6] | IC50 [7] | EC50 (Coxsackievirus B3 [8])
COc1ccc(-c2c(C)nn3c(NCCN4CCOCC4)cc(C)nc23)cc1OC | 3380 nM | 1030 nM | 2500 nM | > 44000 nM | – | – | – | – | –
COc1ccc(-c2c(C)nn3c(NCCNC(C)=O)cc(C)nc23)cc1OC | 1230 nM | 1030 nM | 2900 nM | > 44000 nM | 70 nM | 59400 nM | > 50000 nM | > 100000 nM | –
COc1ccc(-c2c(C)nn3c(NCCNC(=O)C(C)C)cc(C)nc23)cc1OC | 11000 nM | 1210 nM | 1620 nM | > 44000 nM | 120 nM | 62100 nM | > 50000 nM | > 100000 nM | –
COc1ccc(-c2c(C)nn3c(NCCNS(C)(=O)=O)cc(C)nc23)cc1OC | – | 910 nM | 3000 nM | 42500 nM | 120 nM | 29300 nM | > 50000 nM | > 100000 nM | 1430 nM
COc1ccc(-c2c(C)nn3c(NCCOC(C)=O)cc(C)nc23)cc1OC | 860 nM | 960 nM | 1380 nM | > 44000 nM | 67 nM | 29500 nM | > 50000 nM | > 100000 nM | –
COc1ccc(-c2c(C)nc3c(NCCN4CCOCC4)ccnn23)cc1OC | 500 nM | 370 nM | 880 nM | 17900 nM | 93 nM | 27500 nM | > 50000 nM | > 100000 nM | –
COc1ccc(-c2c(C)nc3c(NCCNC(C)=O)cc(Cl)nn23)cc1OC | 750 nM | 290 nM | 1090 nM | 31800 nM | – | 82700 nM | > 50000 nM | > 100000 nM | –
CC(=O)NCCNc1cc(Cl)nn2c(-c3ccc(F)c(C=O)c3)c(C)nc12 | > 50000 nM | 5300 nM | 24300 nM | 13600 nM | 89 nM | > 100000 nM | > 50000 nM | > 100000 nM | –
COc1ccc(-c2c(C)nc3c(NCCNC(C)=O)ccnn23)cc1OC | 280 nM | 360 nM | 2900 nM | 27900 nM | 92 nM | 33700 nM | > 50000 nM | > 100000 nM | –
COc1ccc(-c2c(C)nc3c(N)cc(Cl)nn23)cc1OC | 23 nM | 210 nM | 890 nM | 26500 nM | 83 nM | > 100000 nM | 1750 nM | > 100000 nM | –
C[C@@]1(O)[C@H](O)[C@@H](CO)O[C@H]1n1ccc2c(N)ncnc21 [BETA-2'-C-METHYL-7-DEAZA-ADENOSINE] | – | 210 nM | 5100 nM | 210 nM | – | – | > 50000 nM | – | –
